# From PubChem
# rCAG RNA binder = r(CAG) repeat RNA binding | TO-PRO-1 dye displacement fluorescence | inhibition, % at 3 µM | hit rate 1.3% among 370,000 | AID 651821;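 active = inhibition above the plate cutoff, the mean of all test compounds on that plate plus 3 SD, cut at about 35% in these data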;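 also: 0% = DMSO alone and 100% = 100 µM mitoxantrone as full dye displacement; higher means more dye released from RNA so lower well fluorescence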
# SIAE primary = blocks human sialic acid acetylesterase | Q9HAT2 | SIAE FP-Rh probe binding, fluorescence polarization | inhibition, % at 9.66 µM | hit rate 0.69% among 370,000 | AID 1053197;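 active = inhibition above a cutoff: mean of compounds within the control limits plus 3 SD of those, cut at about 17% in these data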;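 also: 0% = plate median of compound wells and 100% = probe without SIAE protein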
# HTRA1 inhibitor = blocks human HTRA1 serine peptidase | Q92743 | hit rate 0.5% among 340,000 | AID 504803 | recombinant HTRA1, FP-rhodamine activity-based probe, fluorescence polarization | inhibition, % at 5.96 µM; in the data active = inhibition above about 36%;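 also: 0% = enzyme with DMSO and 100% = wells lacking enzyme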
# TCR-CD3 inh = human TCR-CD3 binding inhibition; TAMRA-labeled TCR probe fluorescence, biochemical; inhibition, % at 9.4 µM; hit rate 0.37% among 360,000;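 also: recombinant mutant TCR 2C K166C tagged with TAMRA read by polarization; 0% = receptor in buffer alone and 100% = receptor with positive control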
# ABHD4 inh = ABHD4 (mouse) inhibition, primary FP screen; purified mABHD4, FP-Rh probe fluorescence polarization; inhibition, % at 8.92 µM; hit rate 0.54% among 370,000;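 active = inhibition exceeding the mean over every tested compound plus 3 SD, cut at about 30% in these data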;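 also: 0% = plate median of compound wells and 100% = S159A mutant with DMSO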
# Target sequence (Q8VD66 whole entry, looked up): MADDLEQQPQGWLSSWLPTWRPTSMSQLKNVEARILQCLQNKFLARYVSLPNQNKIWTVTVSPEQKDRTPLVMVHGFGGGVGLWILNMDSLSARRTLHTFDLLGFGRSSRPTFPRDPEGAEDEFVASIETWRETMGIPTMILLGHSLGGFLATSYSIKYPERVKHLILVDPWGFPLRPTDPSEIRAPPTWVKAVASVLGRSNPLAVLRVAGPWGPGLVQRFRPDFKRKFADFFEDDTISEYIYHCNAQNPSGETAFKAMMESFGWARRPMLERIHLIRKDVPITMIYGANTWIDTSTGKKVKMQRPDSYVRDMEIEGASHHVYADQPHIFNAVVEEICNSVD
#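 System: mouse ABHD4 enzyme, wild type / Medium: HEPES pH 7.0, NaCl, Pluronic buffer / Reagent: FP-Rh activity-based fluorescent probe / Control set: S159A mutant high control, sample median low control / Detection: fluorescence polarization with parallel and perpendicular emission, 525/598 nm / Schedule: 45 min + 60 min at 25 °C / Compound dosing: 8.92 µM, single dose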
# BSA TAMRA ctr = BSA probe counter-screen for TCR-CD3 inhibitors | shares compounds with TCR-CD3 inh | TAMRA-labeled BSA probe fluorescence counterscreen | inhibition, % at 9.4 µM | hit rate 10% among 1,200; in the data active = inhibition above about 23%;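 also: 0% = buffer low control and 100% = reference high control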
# TCR-CD3 inh conf = TCR-CD3 interaction inhibition, confirmation | AID 652036 | TAMRA-labeled TCR probe fluorescence binding assay | hit rate 48% among 1,200 | inhibition, % at 9.4 µM | shares compounds with TCR-CD3 inh
# The depositor's hits bear a star; · = no result given; ! = not confirmed by another sample. A selection: hits, their analogues and other compounds. The true share with any hit is near 2.5%. Rule as the data show it, unless noted: active = inhibition above about 19%; inactive = the rest.
SMILES,rCAG RNA binder,SIAE primary,HTRA1 inhibitor,TCR-CD3 inh,ABHD4 inh,BSA TAMRA ctr,TCR-CD3 inh conf
O=C(Nc1ccc2c(c1)OCO2)C1COc2ccccc2O1 (stereo unspecified),-1,7,4,48*,-1,-1,-2
CCN1CCN(C(=O)CCc2nnc(CCc3ccccc3OC)o2)[C@@H](C)C1=O,-6,0,-1,3,4,·,·
Cc1cc(C(=O)C(C)OC(=O)c2ccc(NC(=O)CC#N)cc2)c(C)n1-c1ccc(OC(F)F)cc1 (stereo unspecified),18,-59,-61,24*,-46,5,18
CN1CC(=O)N(CC(=O)NC2CCCCC2)C1=O,-1,-4,-1,9,1,·,·
CCOc1cccc(=O)c2c(C)n(CC(=O)c3ccccc3)c(C)c12,14,8,21,3,11,·,·
CC(CCc1ccccc1)NC(=O)COC(=O)c1ccc(NC(=O)CC#N)cc1 (stereo unspecified),10,-35,-21,30*,-6,2,3
Cc1cc2cc(CNC(=O)c3ccc(S(=O)(=O)N(C)C)cc3)ccc2n1C,16,15,11,25*,14,3,2
Cc1ccccc1OCc1nc(-c2ccc(NC(=O)c3cccs3)cc2)no1,7,-6,-34,28*,-18,-8,-7
CS(=O)(=O)N(Cc1ccc(C(=O)NCc2ccco2)cc1)c1ccccc1,0,1,-6,3,-6,·,·
Cc1nc2ccccc2c(=O)n1/N=C/c1c(O)ccc2ccccc12,2,4,5,24*,5,-9,8
O=C(Nc1ccc(N2CCOCC2)cc1)c1cc2c(s1)CCCC2,1,5,-7,0,6,·,·
NC(=O)c1cnn2c1NC(c1ccc(F)cc1)CC2C(F)(F)F (stereo unspecified),-3,-1,4,-2,0,·,·
COc1ccc(N(CC(=O)Nc2ccc(F)c(F)c2)S(=O)(=O)c2c(C)n[nH]c2C)cc1,3,-8,-13,28*,0,0,3
COc1cccc(-n2nnnc2SCC(=O)Nc2ccc3c(c2)OCCO3)c1,-5,-9,2,-3,7,·,·
CCN1CCN(Cc2ccc(NC(=O)c3ccc(C)c(NC(=O)c4c[nH]c5cc(C(F)(F)F)ccc5c4=O)c3)cc2C(F)(F)F)CC1,15,2,-72,24*,-33,11,21*!
COc1ccc(NC2CC(=O)N(C(C)C)C2=O)cc1 (stereo unspecified),5,2,11,-3,5,·,·
Cn1nnc(NC(=S)NC(=O)/C=C/c2ccco2)n1,31,-3,14,19*,21,-7,-1
CCCC1(C(=O)O)NC(c2ccccc2O)C2C(=O)N(Cc3ccccc3)C(=O)C21 (stereo unspecified),0,0,1,-6,1,·,·
CCCCCCc1c(O)c2ccccc2[nH]c1=O,-1,0,9,1,12,·,·
Cc1cc(NC(=O)C(C)SCC(=O)Nc2ccc(C(=O)OC(C)C)cc2)no1 (stereo unspecified),1,3,9,3,1,·,·
CCOC(=O)c1cnc(SC)nc1Oc1cccc(NS(=O)(=O)c2ccc(Cl)cc2)c1,-1,-4,0,2,5,·,·
NS(=O)(=O)c1ccc(NC(=O)/C=C/c2cn(-c3ccccc3)nc2-c2cccc(Cl)c2)cc1,18,-230,-98,24*,-46,17,27*
COc1ccc(NC(=O)Cn2c([N+](=O)[O-])cnc2C)cc1Cl,4,-5,-2,7,-7,·,·
O=C(CCS(=O)(=O)Cc1ccccc1F)NCc1ccccc1Cl,0,7,6,-1,-1,·,·
O=C(NNC(=O)C1COc2ccccc2O1)c1ccccc1O (stereo unspecified),2,7,21,29*,6,-12,25*
SMILES,rCAG RNA binder,SIAE primary,HTRA1 inhibitor,TCR-CD3 inh,ABHD4 inh,BSA TAMRA ctr,TCR-CD3 inh conf
O=C(Nn1cnnc1)c1ccccc1-c1ccccc1,-1,0,3,4,-2,·,·
NC(=O)[C@H]1CC2(CC(c3cccc(NC(=O)CC(c4ccccc4)c4ccccc4)c3)=NO2)CN1C(=O)CC(c1ccccc1)c1ccccc1 (stereo partly specified),14,-70,-110,22*,-81,8,17
O=C(CCc1ccccc1)NNC(=O)c1cc(Cl)ccc1O,5,0,16,24*,-5,49*,47*
Cc1n[nH]c(=S)n1/N=C/c1c(O)ccc2ccccc12,1,5,6,30*,5,-4,18
CC(=O)Oc1ccc(/C=N/NC(=O)C2CCCN2S(=O)(=O)c2ccc(Cl)cc2)cc1 (stereo unspecified),-1,2,0,5,0,·,·
Cc1cccc(NS(=O)(=O)c2ccc(NS(=O)(=O)c3cccs3)cc2)c1,29,12,0,5,-8,·,·
Cc1cc(NS(=O)(=O)c2ccc(NC(=O)COc3ccccc3Cl)cc2)no1,24,1,-1,2,-1,·,·
Cc1nc(N)nc(Cl)c1Cc1ccc(Cl)cc1,0,0,-6,-3,4,·,·
Cc1cc2cc(CNC(=O)c3cccc([N+](=O)[O-])c3)ccc2n1C,12,5,0,26*,27,3,4
CCCCc1cc(=O)oc2c(C)c(OCC(=O)N3CCCC3)ccc12,-6,4,-3,4,4,·,·
CCCS(=O)(=O)N1CCN=C1SCc1cccc(C)c1,-4,-1,1,8,-4,·,·
Oc1ccccc1C=Nc1cccc2ccccc12,-6,1,-3,-11,0,·,·
COc1c(-c2ccc(O)cc2)oc2cc(O)cc(O)c2c1=O,13,6,6,32*,-2,-7,15
COc1ccc(C2=NOC(C)(c3nnc(-c4ccc(Cl)cc4)o3)C2)cc1 (stereo unspecified),0,5,-15,34*,-7,0,0
COc1cc([N+](=O)[O-])cc(/C=N/NC(=O)c2cccnc2)c1O,9,5,6,32*,21,-11,19*
Cc1cc2cc(CNC(=O)c3ccc(S(=O)(=O)N4CCOCC4)cc3)ccc2n1C,19,9,15,48*,23,2,5
O=C(N/N=C1/CC(c2ccccc2)Oc2ccccc21)C1CC1 (stereo unspecified),-2,2,-2,2,8,·,·
O=C(C(=O)N1CCC(c2ccccc2)CC1)c1ccc(F)c(F)c1,-1,-1,·,24*,-12,3,0
COc1ccccc1NC(=O)NNC(=O)c1ccc(-c2ccccc2)cc1,4,0,-17,-1,-12,·,·
C/C=C(/C)C(=O)Nc1cccc(C2=NOC3(C2)C[C@@H](C(N)=O)N(C(=O)c2ccc(OC)cc2)C3)c1 (stereo partly specified),3,15,-5,38*,1,3,4
CCOC(=O)CCCCNCc1ccccc1,0,8,2,-8,8,·,·
C#CCN1c2ccccc2Sc2cccnc21,-126,8,7,47*,5,2,2
Cn1c(=O)c(C(=O)NNC(=O)c2ccccc2F)c(O)c2ccccc21,12,2,-5,33*,0,0,28*
